Assay outcomes from PubChem.
Apaf-1 act: activators of human Apaf-1 apoptosome, primary screen, biochemical, DEVD-Rh110 fluorescence, uHTS; actives 0.31% (n = 330,000); Apaf-1 apoptosome caspase-3 activation; active compounds read low; activity change, negative = activation, % at 20 µM; AID 489031, 2010; Apoptotic protease-activating factor 1 (Homo sapiens), O14727;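 active = activity change at or below -40% at 20 µM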
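Schedule: 30 min preincubation, 50 min reaction, room temperature / System: biochemical Apaf-1 apoptosome reconstitution / Medium: 20 mM HEPES pH 7.5 with CHAPS, BSA / Evaluation: Caspase-3 cleavage activity downstream of Apaf-1 activation / Detection: Caspase-3-released Rh110 fluorescence, 540 nm emission, 480 nm excitation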
Rh110 interf act: Rh110 fluorescence interference by putative Apaf-1 activators, confirmation, artefact control for Apaf-1 activator project, biochemical, 20 µM; shares compounds with Apaf-1 act; quenched caspase reaction, Ex480/Em540; fluorescence interference (activity change), % at 20 µM, hits read low; 980 tested, under 10 active; AID 504616, 2011;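 active = mean activity change at or below -40% when tested at 20 µM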
Apaf-1 act conf: Apaf-1 activators, single-dose retest, confirmation, biochemical, fluorescence, DEVD-Rh110, 20 µM; shares compounds with Apaf-1 act; reconstituted apoptosome caspase-3 activity; active compounds read low; activity change, negative = activation, % at 20 µM; actives 5% (n = 980); AID 504617, 2011;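 active = mean activity change at or below -40%, meaning activation of 40% or more, at 20 µM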
The depositor's hits bear a star; / = no result given. The list is a sample of the results.

SMILES	Apaf-1 act	Rh110 interf act	Apaf-1 act conf
c1ccc(CN(CC2=NCCN2)c2ccccc2)cc1	-4	/	/
CN1CCC[C@@H]1CCNC(=O)c1c(-c2ccc3c(c2)OCO3)noc1-c1ccsc1	40	/	/
O=C(Cc1cc(=O)[nH][nH]1)N/N=C/c1cccc(Cl)c1Cl	48	/	/
O=[N+]([O-])c1cc(Br)c(O)c(C=Nc2ccc(N3CCOCC3)cc2)c1	68	/	/
CCCCn1c(=O)[nH]c(=O)c2c1nc(-c1ccc([N+](=O)[O-])cc1)n2CC	-45*	2	-1
Cc1nnc(N=c2ssnc2Cl)o1	50	/	/
COc1ccc(C(CNC(=O)c2cccc(NS(=O)(=O)c3ccc(Br)cc3)c2)N(C)C)cc1 (stereo not given)	-143*	7	11
CCN1CCN(S(=O)(=O)c2ccc(Cl)c(C(=O)N(C)Cc3cccc(Cl)c3Cl)c2)CC1	43	/	/
OCCCCNc1cccc2ccccc12	81	/	/
Cc1ccc(N2CCN(S(=O)(=O)c3cccs3)CC2C)cc1 (stereo not given)	62	/	/
CC(C)=NOc1nc(N(C)C)nc(N(C)C)n1	-76*	3	1
CC(C)(C)c1ccc(C(O)CCCN2CCC(C(O)(c3ccccc3)c3ccccc3)CC2)cc1 (stereo not given)	53	/	/
COc1ccc(C(=O)CSc2nnc(-c3cccnc3)n2Cc2ccco2)cc1	-50*	-1	8
CCOCCCn1c(SCC(=O)Nc2cc(C(C)(C)C)nn2-c2ccccc2)nc2ccccc2c1=O	40	/	/
C=CC[C@@H](Cc1ccc(F)cc1)C(=O)OC[C@@H]1CCCN1C(=O)[C@@H](CC=C)CC(=O)N[C@@H](CO)Cc1ccccc1	40	/	/
O=C(Nc1ccc(-c2cccc(F)c2)cc1)C1CCCN(Cc2ccccn2)C1 (stereo not given)	40	/	/
CCOC(=O)C1(CCOc2ccccc2)CCN(CC(O)CO)CC1 (stereo not given)	-53*	2	12
Cc1cc2nc(SCC(=O)Nc3nonc3C)c3c(c2cc1C)CCCC3	-48*	5	16
COc1ccc(/C=N/NC(=O)c2nn(-c3ccc(Cl)cc3)c(=O)c3c(N)scc23)cc1	54	/	/
O=C(c1ccccc1)N1CCCC(c2ccc(Cl)cc2)=N1	-41*	19	15
N#Cc1ccccc1OCC(=O)OCC(=O)N1CCCC1	-110*	11	15
CCCCNc1c(-c2ccc(SC(C)CC)cc2)nc2cnccn12 (stereo not given)	60	/	/
COc1ccc(Br)cc1C1CC(=O)N2CN(Cc3ccccc3)CSC2=C1C#N (stereo not given)	78	/	/
COc1ccc(NC(=O)c2c[nH]n3c(=O)cc(C4CCN(C(=O)OC(C)(C)C)CC4)nc23)cc1Cl	42	/	/
COc1ccc2noc3c2c1C(=O)c1ccccc1-3	78	/	/
SMILES	Apaf-1 act	Rh110 interf act	Apaf-1 act conf
COc1ccc(C(=O)NCC(=O)OCc2ccc([N+](=O)[O-])cc2)cc1	-70*	12	11
CC1=NN(c2ccc(C)cc2C)C(=O)C1C(c1ccccc1)C1C(=O)N(c2ccc(C)cc2C)N=C1C (stereo not given)	67	/	/
O=C(NCc1ccc2c(c1)OCO2)c1ccc2snnc2c1	-181*	-1	10
CCN1/C(=C/C(C)=C/c2sc3ccccc3[n+]2CC)Sc2ccccc21	53	/	/
C=CCC[C@@H](Cc1ccc(F)cc1)C(=O)OC[C@H]1CCCN1C(=O)[C@@H](CC=C)CC(=O)N[C@H](CO)Cc1ccccc1	40	/	/
NS(=O)(=O)c1ccc(CCNC(=O)CCS(=O)(=O)c2ccc(Br)cc2)cc1	-214*	/	/
Cc1ccc(O)c([C@H](CCN(C(C)C)C(C)C)c2ccccc2)c1	1	/	/
Cc1ccc(C)c2[nH]c(=O)c(C(c3nnnn3Cc3ccco3)N3CCc4ccccc4C3)cc12 (stereo not given)	71	/	/
COC(=O)CCC(=O)OC1(C)C(=O)C2=CN(CCN3CCOCC3)C(c3ccc(OC)cc3)=CC2=C(Br)C1=O (stereo not given)	86	/	/
COc1cc([N+](=O)[O-])c2ncsc2c1	-59*	-1	8
O=C(COC(=O)c1ccccc1)NCC1CCCO1 (stereo not given)	56	/	/
CCN(CC)C(=O)N1CCN(S(=O)(=O)c2ccccc2)CC1	-81*	-2	11
Cc1nn(CC(=O)N2CCc3ccccc32)c(C)c1S(=O)(=O)NC(C)(C)C	-57*	17	10
